{
  "source": "ChEMBL document CHEMBL1687781",
  "about": "“Comparative biochemical and computational study of the role of naturally occurring mutations at Ambler positions 104 and 170 in GES β-lactamases” (Antimicrob Agents Chemother, 2010)",
  "format_in_all_cases": "functional",
  "key": {"[1]": {"test_system": "Escherichia coli", "assay": "Antimicrobial activity against Escherichia coli DH5[alpha] transformed with pAC-ges1 plasmid encoding Beta-lactamase GES-5 E104, S170 mutant in presence of at 4 ug/ml Tazobactam by Etest method", "outline": "(§1)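 E. coli DH5α host, either untransformed or carrying pACYC184-based clones of the GES variant genes; the source gene came from integron plasmid pBC-ges1. MICs were read by Etest following the manufacturer's recommendations, with the inhibitor held at a fixed 4 μg/ml.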"}, "[2]": {"test_system": "Escherichia coli", "assay": "Antimicrobial activity against Escherichia coli DH5[alpha] transformed with pAC-ges1 plasmid encoding Beta-lactamase GES-6 K104, S170 mutant by Etest method"}, "[3]": {"test_system": "Escherichia coli", "assay": "Antimicrobial activity against Escherichia coli DH5[alpha] transformed with pAC-ges1 plasmid encoding Beta-lactamase GES-6 K104, S170 mutant in presence of at 4 ug/ml Tazobactam by Etest method", "outline": "as §1"}, "[4]": {"test_system": "Escherichia coli", "assay": "Antimicrobial activity against Escherichia coli DH5[alpha] transformed with pAC-ges1 plasmid encoding Beta-lactamase GES-5 E104, S170 mutant by Etest method"}, "[5]": {"test_system": "Escherichia coli", "assay": "Antimicrobial activity against Escherichia coli DH5[alpha] transformed with pAC-ges1 plasmid encoding Beta-lactamase GES-7 K104, G170 mutant in presence of at 4 ug/ml Tazobactam by Etest method", "outline": "as §1"}, "[6]": {"test_system": "Escherichia coli", "assay": "Antimicrobial activity against Escherichia coli DH5[alpha] transformed with pAC-ges1 plasmid encoding Beta-lactamase GES-1 E104, G170 mutant in presence of at 4 ug/ml Tazobactam by Etest method", "outline": "as §1"}, "[7]": {"test_system": "Escherichia coli", "assay": "Antimicrobial activity against Escherichia coli DH5[alpha] in presence of at 4 ug/ml Tazobactam by Etest method", "outline": "as §1"}, "[8]": {"test_system": "Escherichia coli", "assay": "Antimicrobial activity against Escherichia coli DH5[alpha] transformed with pAC-ges1 plasmid encoding Beta-lactamase GES-13 K104, N170 mutant by Etest method"}, "[9]": {"test_system": "Escherichia coli", "assay": "Antimicrobial activity against Escherichia coli DH5[alpha] transformed with pAC-ges1 plasmid encoding Beta-lactamase GES-13 K104, N170 mutant in presence of at 4 ug/ml Tazobactam by Etest method", "outline": "as §1"}, "[10]": {"test_system": "Escherichia coli", "assay": "Antimicrobial activity against Escherichia coli DH5[alpha] transformed with pAC-ges1 plasmid encoding Beta-lactamase GES-2 E104, N170 mutant in presence of at 4 ug/ml Tazobactam by Etest method", "outline": "as §1"}, "[11]": {"test_system": "Escherichia coli", "assay": "Antimicrobial activity against Escherichia coli DH5[alpha] transformed with pAC-ges1 plasmid encoding Beta-lactamase GES-1 E104, G170 mutant by Etest method"}, "[12]": {"test_system": "Escherichia coli", "assay": "Antimicrobial activity against Escherichia coli DH5[alpha] transformed with pAC-ges1 plasmid encoding Beta-lactamase GES-2 E104, N170 mutant by Etest method"}, "[13]": {"test_system": "Escherichia coli", "assay": "Antimicrobial activity against Escherichia coli DH5[alpha] transformed with pAC-ges1 plasmid encoding Beta-lactamase GES-7 K104, G170 mutant by Etest method"}, "[14]": {"test_system": "Escherichia coli", "assay": "Antimicrobial activity against Escherichia coli DH5[alpha] by Etest method"}},
  "data": [
    {"smiles": "CCN1CCN(C(=O)N[C@@H](C(=O)N[C@@H]2C(=O)N3[C@@H]2SC(C)(C)[C@@H]3C(=O)O)c2ccccc2)C(=O)C1=O", "note": "[PIPERACILLIN]", "values": [
      {"measurement": "MIC", "setting": "[1]", "result": 2, "unit": "µg/mL"},
      {"measurement": "MIC", "setting": "[2]", "result": 12, "unit": "µg/mL"},
      {"measurement": "MIC", "setting": "[3]", "result": 2, "unit": "µg/mL"},
      {"measurement": "MIC", "setting": "[4]", "result": 8, "unit": "µg/mL"},
      {"measurement": "MIC", "setting": "[5]", "result": 1, "unit": "µg/mL"},
      {"measurement": "MIC", "setting": "[6]", "result": 1, "unit": "µg/mL"},
      {"measurement": "MIC", "setting": "[7]", "result": 1, "unit": "µg/mL"},
      {"measurement": "MIC", "setting": "[8]", "result": 8, "unit": "µg/mL"},
      {"measurement": "MIC", "setting": "[9]", "result": 1, "unit": "µg/mL"},
      {"measurement": "MIC", "setting": "[10]", "result": 1, "unit": "µg/mL"},
      {"measurement": "MIC", "setting": "[11]", "result": 8, "unit": "µg/mL"},
      {"measurement": "MIC", "setting": "[12]", "result": 4, "unit": "µg/mL"},
      {"measurement": "MIC", "setting": "[13]", "result": 12, "unit": "µg/mL"},
      {"measurement": "MIC", "setting": "[14]", "result": 4, "unit": "µg/mL"}
    ]}
  ]
}
